Results published in ChEMBL document CHEMBL2040790 (Bioorg Med Chem Lett, 2012).
Activity calls are given as the source filed them. No cut-off for these calls is given here.

What was measured:
La Crosse virus [1] = assay: Antiviral activity against La Crosse virus infected in african green monkey Vero cells assessed as inhibition of virus-induced cytopathic effect at 25 uM during single experiment set up by fluorometric analysis; type: functional, organism-based
Vaccinia virus [2] = assay: Antiviral activity against Vaccinia virus; type: functional, organism-based; details: Orthopoxvirus vaccinia
La Crosse virus [3] = assay: Antiviral activity against La Crosse virus infected in african green monkey Vero cells assessed as inhibition of virus-induced cytopathic effect by fluorometric analysis; type: functional, organism-based
Vero = assay: Cytotoxicity against african green monkey Vero cells; type: cell-based; details: chlorocebus sabaeus
Vaccinia virus [4] = assay: Antiviral activity against Vaccinia virus at 25 uM during single experiment set up; type: functional, organism-based; details: Orthopoxvirus vaccinia
Vaccinia virus [5] = assay: Antiviral activity against Vaccinia virus at 25 uM during one experiment of multiple experiment set up; type: functional, organism-based; details: Orthopoxvirus vaccinia
La Crosse virus [6] = assay: Antiviral activity against La Crosse virus infected in african green monkey Vero cells assessed as inhibition of virus-induced cytopathic effect during single experiment set up by fluorometric analysis; type: functional, organism-based
[7] = Solubility of the compound in simulated gastric fluid; type: physicochemical
[8] = Solubility of the compound in water; type: physicochemical
[9] = Solubility of the compound in Caco2 transport buffer; type: physicochemical, Caco-2
La Crosse virus [10] = assay: Antiviral activity against La Crosse virus infected in african green monkey Vero cells assessed as inhibition of virus-induced cytopathic effect at 5 uM after 4 days by spectrophotometric analysis; type: functional, organism-based
How it was run: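 Primary screen run at one fixed concentration of 5 μM. Compounds active at that level were then carried into dose-response testing (0.009–25 μM) against RVFV and LACV.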

[11] = tested on: Orthohantavirus andesense; assay: Antiviral activity against Andes virus; type: functional
Ebolavirus = assay: Antiviral activity against Ebola virus; type: functional
[12] = tested on: Human immunodeficiency virus 1; assay: Antiviral activity against Human immunodeficiency virus 1; type: functional, organism-based
Sindbis virus = assay: Antiviral activity against Sindbis virus; type: functional, organism-based
[13] = tested on: Encephalomyocarditis virus; assay: Antiviral activity against Encephalomyocarditis virus; type: functional, organism-based
[14] = tested on: Respiratory syncytial virus; assay: Antiviral activity against Respiratory syncytial virus; type: functional, organism-based
Rift Valley fever virus = assay: Antiviral activity against Rift Valley fever virus at 5 uM; type: functional, organism-based
How it was run: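 Single-concentration primary screen at 5 μM. Molecules active there and bearing viable scaffolds were then taken into concentration-response testing over 0.009–25 μM.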

Dengue virus = assay: Antiviral activity against Dengue virus; type: functional, organism-based
Tacaribe virus = assay: Antiviral activity against Tacaribe virus; type: functional, organism-based; details: Mammarenavirus tacaribeense
[15] = tested on: Mammarenavirus choriomeningitidis; assay: Antiviral activity against Lymphocytic choriomeningitis virus; type: functional
[16] = tested on: unidentified influenza virus; assay: Antiviral activity against influenza virus; type: functional, organism-based
Vaccinia virus [17] = assay: Antiviral activity against Vaccinia virus during single experiment set up; type: functional, organism-based; details: Orthopoxvirus vaccinia

| Structure (SMILES) | Activity (La Crosse virus [1]) | EC50 (Vaccinia virus [2]) [nM] | EC50 (La Crosse virus [3]) [nM] | Activity (Vaccinia virus [4]) | further results |
| --- | --- | --- | --- | --- | --- |
| CC(C)(C)c1ccc(C(=O)NC(=S)Nc2ccccc2)cc1 | inactive | 5570 | 5010 |  |  |
| CC(C)(C)c1ccc(C(=O)NC(=S)Nc2ccc(N3CCOCC3)cc2)cc1 | inactive | > 25000 | > 25000 | inactive | Activity (Vero): Toxic |
| COc1cc(NC(=S)NC(=N)c2ccc(C(C)(C)C)cc2)ccc1NC(=O)c1ccccc1Cl |  | 7640 | 3010 |  | Activity (Vaccinia virus [5]): inactive |
| CC(C)(C)c1ccc(C(=O)NC(=S)Nc2ccc(N3CCCCC3)cc2)cc1 | inactive | > 25000 | > 25000 | inactive | Activity (Vero): Toxic |
| CC(C)(C)c1ccc(C(=O)NC(=S)Nc2ccc(CN3CCCCC3)cc2)cc1 | inactive | > 25000 | > 25000 | inactive | Activity (Vero): Toxic |
| CC(C)(C)c1ccc(C(=O)NC(=S)Nc2ccccc2CN)cc1 |  | > 25000 | > 25000 |  | EC50 (La Crosse virus [6]): 6930 nM |
| COc1cc(NC(=S)NC(=O)c2ccc(C(C)(C)C)cc2)ccc1NC(=O)c1cccc(C(=O)O)c1 | inactive | > 25000 |  | inactive |  |
| CC(C)(C)c1ccc(C(=O)NC(=S)Nc2cc(Cl)ccc2Cl)cc1 | inactive | 2420 | 2450 | inactive |  |
| CNc1ccc(NC(=S)NC(=O)c2ccc(C(C)(C)C)cc2)c(Cl)c1.Cl |  | 330 | 240 |  | solubility ([7]; simulated gastric fluid, read-out: solubility): 3.2 µg/mL; solubility [8]: 0.2 µg/mL; solubility [9]: 0.1 µg/mL |
| COc1cc(NC(=S)NC(=O)c2ccc(C(C)(C)C)cc2)ccc1NC(=O)c1ccc(C(=O)O)cc1 | inactive | > 25000 | > 25000 | inactive |  |
| CC(C)(C)c1ccc(C(=O)NC(=S)Nc2cccc(N)c2)cc1 |  | 2720 | 2190 | inactive |  |
| CC(C)(C)c1ccc(C(=O)NC(=S)Nc2ccc(N)cc2)cc1 |  | 4410 | 2270 | inactive |  |
| CNc1cccc(C(=O)Nc2ccc(NC(=S)NC(=O)c3ccc(C(C)(C)C)cc3)cc2OC)c1.Cl |  | 1630 | > 25000 |  | Activity (Vero): Toxic |
| Cc1cc(C)cc(NC(=S)NC(=O)c2ccc(C(C)(C)C)cc2)c1 | inactive | 3480 | 4430 |  |  |
| CC(C)(C)c1ccc(C(=O)NC(=S)Nc2cc(C(C)(C)C)ccc2O)cc1 |  | 980 | 3420 |  | Activity (Vero): Toxic |
| Cc1ccc(Cl)c(NC(=S)NC(=O)c2ccc(C(C)(C)C)cc2)c1 | inactive | 660 | 1670 |  |  |
| CC(C)(C)c1ccc(C(=O)NC(=S)Nc2ccc(CN3CCOCC3)cc2)cc1 | inactive | > 25000 | > 25000 | inactive | Activity (Vero): Toxic |
| CC(=O)N1CCN(c2ccc(NC(=S)NC(=O)c3ccc(C(C)(C)C)cc3)cc2)CC1 | inactive | > 25000 | > 25000 | inactive | Activity (Vero): Toxic |
| COc1cc(NC(=S)NC(=O)c2ccc(C(C)(C)C)cc2)ccc1NC(=O)c1ccccc1Cl |  | 250 | 270 |  | Activity (La Crosse virus [10]): Active; Activity [11]: Active; Activity (Ebolavirus): Active; Activity [12]: Active; Activity (Sindbis virus): Active; Activity [13]: Active; Activity [14]: Active; Activity (Rift Valley fever virus): Active; Activity (Dengue virus): Active; Activity (Tacaribe virus): Active; Activity [15]: Active; Activity [16]: Active |

| Structure (SMILES) | Activity (La Crosse virus [1]) | EC50 (Vaccinia virus [2]) [nM] | EC50 (La Crosse virus [3]) [nM] | Activity (Vaccinia virus [4]) | further results |
| --- | --- | --- | --- | --- | --- |
| Cc1ccc(O)c(NC(=S)NC(=O)c2ccc(C(C)(C)C)cc2)c1 |  | > 25000 | > 25000 |  | Activity (Vero): Toxic |
| CC(C)(C)c1ccc(C(=O)NC(=S)Nc2ccc(NC(=O)c3ccccc3)cc2)cc1 | inactive | 170 | 150 | inactive |  |
| COc1cc(NC(=S)NC(=O)c2ccc(C(C)(C)C)cc2)ccc1N | inactive | 2090 | 1690 | inactive |  |
| CN(C)c1ccc(NC(=S)NC(=O)c2ccc(C(C)(C)C)cc2)c(Cl)c1.Cl |  | 3260 | 1550 |  | solubility ([7]; simulated gi fluid, BLD = below limit of detection): BLD |
| Cc1c(Cl)cccc1NC(=S)NC(=O)c1ccc(C(C)(C)C)cc1 | inactive | 6470 | 919 | inactive |  |
| CC(C)(C)c1ccc(C(=O)NC(=S)Nc2ccc(N)c(N)c2)cc1 |  | > 25000 | > 25000 |  | EC50 (Vaccinia virus [17]): 7780 nM |
| CC(C)(C)c1ccc(C(=O)NC(=S)Nc2ccccc2Cl)cc1 |  | 350 | 280 |  | Activity (La Crosse virus [10]): Active; Activity (Rift Valley fever virus): Active |
| CC(C)(C)c1ccc(C(=O)NC(=S)Nc2ccc(Cl)cc2)cc1 |  | > 25000 | > 25000 |  |  |
| Cc1cccc(NC(=S)NC(=O)c2ccc(C(C)(C)C)cc2)c1C |  | 1830 | 2590 |  |  |
| COc1cc(NC(=S)NC(=O)c2ccc(C(C)(C)C)cc2)ccc1NCc1ccccc1Cl |  | 340 | 200 |  |  |
| COc1cc(NC(=S)NC(=O)c2ccc(C(C)(C)C)cc2)ccc1NC(=O)c1cccc(N)c1 |  | > 25000 | > 25000 |  |  |
| COc1cc(NC(=S)NC(=O)c2ccc(C(C)(C)C)cc2)ccc1NC(=N)c1ccccc1Cl |  | 1750 | 2060 |  |  |
| CNc1ccc(C(=O)Nc2ccc(NC(=S)NC(=O)c3ccc(C(C)(C)C)cc3)cc2OC)cc1.Cl |  | 810 | > 25000 | inactive | Activity (Vero): Toxic |
| CC(C)(C)c1ccc(C(=O)NC(=S)Nc2ccc(N)cc2Cl)cc1 |  | 620 | 750 |  |  |
| CC(C)(C)c1ccc(C(=O)NC(=S)Nc2ccccc2[N+](=O)[O-])cc1 |  | 3640 | 3700 |  |  |
| Cc1ccc(C)c(NC(=S)NC(=O)c2ccc(C(C)(C)C)cc2)c1 |  | 2860 | > 25000 |  |  |
| CC(C)(C)c1ccc(C(=O)NC(=S)Nc2ccc(NC(=O)c3ccccc3Cl)c(N)c2)cc1 |  | 60 | 50 |  |  |
| CC(C)(C)c1ccc(C(=O)NC(=S)Nc2ccccc2C(=O)O)cc1 |  | > 25000 | > 25000 |  | EC50 (Vaccinia virus [17]): 2290 nM |
| COc1cc(NC(=S)NCc2ccc(C(C)(C)C)cc2)ccc1NC(=O)c1ccccc1Cl |  | > 25000 | > 25000 |  |  |
